Legend:
Felis catus [1] = test: The dose required to cause 50% increase in the contractility and inotropic activity as dLVP/dt(max) in anesthetized cat; format: functional
Summary of the method: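 Pentobarbitone-anesthetized cats (60 mg/kg ip), given pempidine 5 mg/kg and then propranolol 1 mg/kg iv plus 3–4 mg/kg sc. Cats responding to isoprenaline 0.01–0.1 μg/kg iv with less than a 100% contractility rise were rejected. Test compound given as an iv bolus, with dLVP/dt(max) as the read-out. ED50 is the dose giving a 50% rise over control, from dose-response curves, mean of ≥2 experiments. Duration was scored by the time for dLVP/dt to return to control.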

Felis catus [2] = test: ED15 is the dose producing 15% decrease in autoperfused hindquarters perfusion pressure in anesthetized cat; format: functional
Summary of the method: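 Anesthetized cats (either sex, 1.9–2.5 kg; pentobarbitone 60 mg/kg ip), ganglion-blocked with pempidine 5 mg/kg, then β-blocked with propranolol 1 mg/kg iv plus 3–4 mg/kg sc, heparinized 500 units/kg iv. Hindquarters autoperfused via the descending aorta. Test compound given as an iv bolus. ED15 taken as the dose lowering perfusion pressure by 15%, from dose-response curves, mean of ≥2 experiments.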

[3] = test system: Phosphodiesterase 3 (Felis catus); test: Inhibition of phosphodiesterase 3 enzyme activity by 50%
[4] = test system: Phosphodiesterase 3 (Felis catus); test: Inhibition of Phosphodiesterase 3

SMILES | IC50 [3] | IC50 [4] | ED50 (Felis catus [1]) | ED15 (Felis catus [2])
Oc1ccc(-c2ccc(-c3ccc(O)nn3)s2)nn1 | 0.49 µM | – | 0.73 µmol/kg | 0.38 µM/kg
Cc1cc(O)nnc1-c1ccc(-c2nnc(O)cc2C)cc1 | 37.5 µM | – | – | –
CC(=O)Nc1ccc(C2=NNC(=O)CC2C)cc1 (configuration not stated) | – | – | 0.03 µmol/kg | 0.08 µM/kg
CC1CC(O)=NN=C1c1ccc(-n2ccnc2)cc1 (configuration not stated) [CI-930] | – | – | 0.18 µmol/kg | 0.09 µM/kg
Oc1ccc(-c2ccc(-c3ccc(O)nn3)cc2)nn1 | 0.33 µM | – | 0.04 µmol/kg | 0.06 µM/kg
O=C1CCC(c2ccc(-n3ccnc3)cc2)=NN1 [IMAZODAN] | – | – | 0.64 µmol/kg | 0.42 µM/kg
Oc1ccc(-c2cccc(-c3ccc(O)nn3)c2)nn1 | 3.9 µM | – | – | 3.23 µM/kg
Oc1ccc(-c2ccc(-c3ccc(-c4ccc(O)nn4)cc3)cc2)nn1 | > 100 µM | – | – | –

Second part, led by results:

IC50 [3] | IC50 [4] | SMILES | ED50 (Felis catus [1]) | ED15 (Felis catus [2])
7.13 µM | – | CC(=O)Nc1ccc(C2=NNC(=O)CC2)cc1 | 0.19 µmol/kg | 0.2 µM/kg
0.64 µM | – | O=C1CCC(c2ccc(C3=NNC(=O)CC3)cc2)=NN1 | 0.55 µmol/kg | 0.12 µM/kg
6.38 µM | – | CC(=O)Nc1ccc(-c2ccc(O)nn2)cc1 | – | –
0.07 µM | – | CC1CC(=O)NN=C1c1ccc(-c2ccc(O)nn2)cc1 (configuration not stated) | 0.02 µmol/kg | 0.01 µM/kg
2.23 µM | – | CC1CC(=O)NN=C1c1ccc(C(N)=O)cc1 (configuration not stated) | 0.07 µmol/kg | 0.1 µM/kg
37 µM | – | CC1CC(=O)NN=C1c1ccc(N)cc1 (configuration not stated) | 1.7 µmol/kg | 0.5 µM/kg
– | 0.08 µM | CC1SC(=O)NN=C1c1ccc(C2=NNC(=O)SC2C)cc1 (configuration not stated) | 0.13 µmol/kg | 0.09 µM/kg
61.7 µM | – | Nc1ccc(C2=NNC(=O)CC2)cc1 | 4.43 µmol/kg | 1.4 µM/kg
22.8 µM | – | Nc1ccc(-c2ccc(O)nn2)cc1 | – | –
0.11 µM | – | CC1CC(=O)NN=C1c1ccc(C2=NNC(=O)CC2C)cc1 (configuration not stated) | 0.06 µmol/kg | 0.04 µM/kg

From ChEMBL document CHEMBL1124799, “1,4-bis(3-oxo-2,3-dihydropyridazin-6-yl)benzene analogues: potent phosphodiesterase inhibitors and inodilators” (1990)
